From ChEMBL document CHEMBL1126990, “Design and synthesis of 18F-labeled neurotoxic analogs of MPTP” (J Med Chem, 1993) come the findings set out here.

As a reminder, the Km is the concentration of substrate that gives half-maximal velocity. By Vmax is commonly meant the rate approached at saturating substrate.

Holding throughout (assay type): ADME
One series concerns MAO. Description: Michaelis-Menten constant (Km) for oxidation by rat liver MAO. A digest of the protocol:
(§1)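 Rat liver MAO (crude P2 mitochondrial fraction from adult male Wistar rats, in pH 7.4 phosphate buffer) incubated with substrate at 30 μM to 5 mM; colorimetric detection of H2O2 formed. Blanks contained 0.1 mM pargyline. Vmax and Km from linear regression of Lineweaver-Burk plots; means ± SE of n separate experiments; ANOVA with post-hoc Scheffe test.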

For series [1], the species on record is Rattus norvegicus. Kind of series: Maximal rate (Vmax) for oxidation by rat liver MAO. A digest of the protocol:
as §1

A short description of series [2]: Ratio between Vmax and Km. A digest of the protocol: as §1
The nature of series [3]: separate experiments, n=5). A digest of the protocol:
as §1

Series [4] is filed under the species Rattus norvegicus. Kind of series: Maximal rate (Vmax) for oxidation by rat liver MAO (results are means of number of separate experiments, n=5). In outline:
as §1

Each structure is given as a SMILES string.

Turning to `CN1CC=C(c2ccccc2CO)CC1`, in the series on MAO, the Km turned out to be 370 µM. Also, the maximum rate (Vmax) in the series filed under Rattus norvegicus [1] is 273 nM hr-1 (mg of protein)-1. The Ratio in series [2] amounted to 0.74.

In the case of `CN1CC=C(c2ccccc2CCl)CC1`, in series [3], the Km was 186 µM. In addition, the Vmax in the series filed under Rattus norvegicus [4] is listed as 231 nM hr-1 (mg of protein)-1. Further, the Ratio in series [2] worked out at 1.24.
